Screens: PubChem BioAssay, Broad Institute
CSC inhib: cancer stem cell inhibition | AID 2717 | inhibition, % at 7.5 µM | 300,000 tested, 1.1% active | cancer stem cell-like cells viability, luminescence; in the data active means inhibition above about 75%; inconclusive means no clear call, values can overlap the other calls; tested in HMLE shEcad cells
Calb FLC: affects C. albicans growth with fluconazole | growth inhibition, % (test concentration not listed) | AID 1979 | C. albicans CaCi-2 (fluconazole-resistant clinical isolate) + fluconazole, Alamar Blue growth, 48 h | 300,000 tested, 0.57% active;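 active means growth inhibition above about 58% in most replicates, limit read from the data, passing the limit was not always enough; inconclusive means exactly half the replicates above a set limit; inactive means most replicates below a set limit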;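 further: all wells also contain fluconazole at 8 µg/ml as a sub-toxic cotreatment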
Beta cell apopt: beta cell apoptosis inhibition; INS-1E cytokine-induced death, ATP luminescence, 48 h; percent of positive-control rescue, neutral wells zero; 300,000 tested, 0.8% active; protection from apoptosis, % (concentration not given with the values);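 active means Every replicate reaches about 75%, or at least half do and their mean reaches it too, limit read from the data; inconclusive means At least half of replicates reach the limit but their mean does not; inactive means Under half of replicates reach the limit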;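 further: higher means more ATP so stronger rescue from cytokine killing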
T cruzi inh: blocks replication of Trypanosoma cruzi | 300,000 tested, 1.4% active | inhibition, % (concentration not given with the values) | AID 1885 | T. cruzi beta-gal in NIH3T3, luminescence, 90 h;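 active means mean inhibition across valid replicates above about 55%, limit read from the data; inconclusive means mean below that limit but half or more replicates reach it; inactive means mean below it, under half of replicates reach it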;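 further: signal also drops with host cell toxicity which is not excluded here; higher percent means less beta-gal luminescence so fewer parasites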
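Assay system: NIH/3T3 host cells with β-galactosidase reporter T. cruzi; input: 5,000 host fibroblasts per well; compound: single 50 nL compound addition per well in DMSO; timing: ≥90 h infection period, 3 h prior cell attachment; measured by: GalScreen β-gal luminescence, detergent lysis, 60 min; evaluation: percent inhibition of parasite-derived β-gal signal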
HIF act: HIF pathway transcriptional activation; AID 1910; activation, % at 7.5 µM (by protocol); U2OS HRE-luciferase reporter, luminescence; normalized: DMSO 0%, desferrioxamine 100%; 300,000 tested, 0.32% active;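 active means mean activation of at least 10% of the iron chelator positive control signal, with at least half of replicates also reaching 10%; inconclusive means mean and replicate majority disagree about reaching 10%; inactive means mean and most replicates under 10%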
PolyA inh: inhibitors of polyadenylation in S. cerevisiae; S. cerevisiae SKY197-pL101 polyadenylation reporter, beta-gal luminescence; efflux-impaired pdr1/pdr3 knockout yeast; score 100 = 6 SD above DMSO; activity score, % at 12 µM; 300,000 tested, 0.02% active; AID 1875;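 active means lowest replicate activity score at least 50, where 100 means six control SD above control mean; inconclusive means lowest score under 50 but half or more replicates reach 50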;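 further: yeast exposed to compound for 9 h at 30 °C; higher score means more reporter readthrough which indicates perturbed polyadenylation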
Numbers stand for hits; 0 = inactive; ? = inconclusive; - = not tested or not shown. Shown are actives, neighbours in structure and some others; about 3.1% of the full set was active somewhere.

SMILES	CSC inhib	Calb FLC	Beta cell apopt	T cruzi inh	HIF act	PolyA inh
COc1ccc(C)cc1NC(=O)c1sc2ncn(CC(=O)N3CCCCC3)c(=O)c2c1C	0	0	0	0	0	0
c1ccc(-c2c[n+]3c(n2-c2ccccc2)SCC3)cc1	0	0	0	55	0	0
O=C(Nc1cccc(-c2nc3ncccc3o2)c1)c1ccccc1	0	0	0	60.5	0	0
S=C(NCC1CCCCC1)Nc1ccc(Oc2ccccc2)cc1	?	0	0	54.6	0	0
N#Cc1ccc(N/N=C/c2cn(-c3ccccc3)nc2-c2ccccc2)c([N+](=O)[O-])c1	0	0	87.4	0	0	0
N#CC1(C#N)CC(C=O)=C(N)C1(C#N)CC(=O)C12CC3CC(CC(C3)C1)C2 (stereo unspecified)	0	0	0	0	0	0
O=C(NCCCN1CCOCC1)c1ccc(Sc2ccccc2Cl)c([N+](=O)[O-])c1	0	0	0	0	0	0
On1onc2c3cc(-c4ccccc4)nc3ccc21	0	-	101	-	-	-
COc1ccccc1OC(C)C(=O)Nc1nc(-c2ccc(S(=O)(=O)N3CCOCC3)cc2)cs1 (stereo unspecified)	0	0	0	0	0	0
Cc1cc([N+](=O)[O-])nn1Cc1ccc(C(=O)N/N=C/c2ccc(O)cc2O)cc1	117.2	0	97.7	0	21.1	0
CCOc1ccc2c(c1)C(C)=CC(C)(C)N2S(=O)(=O)c1ccc(NC(C)=O)cc1	0	?	0	55.2	0	0
O=C(O)c1ccccc1Nc1ccc([N+](=O)[O-])cc1C(=O)O	0	0	0	0	14.2	0
CCN(CC)C1=C(Cl)C(=O)C(Cl)C12OCCO2 (stereo unspecified)	0	0	-	0	0	0
CN(Cc1cccc2cnccc12)C(=O)c1cc(COc2ccc(F)cc2F)on1	-	0	-	0	0	0
Cc1ccc(-n2c(-c3ccccc3)c[n+]3c2CCC3)cc1	0	96	109	0	0	0
Cc1ccc(CNC(=O)c2ccc(N3CCC4(CC3)CC(c3ccccc3)=NO4)c(NC(=O)c3ccc(Cl)c([N+](=O)[O-])c3)c2)cc1	0	0	0	0	0	0
CC(C)=NOCC(=O)Nn1c(COc2c(C)cccc2C)nc2ccccc2c1=O	0	0	-	0	0	0
CCOc1ccc2[nH]c(=O)c(CN(Cc3cccs3)Cc3nnnn3C(C)(C)CC)cc2c1	0	0	0	58.5	0	0
COc1ccc(NC(=O)c2cc3ccccc3o2)cc1S(=O)(=O)N1CCCCC1	0	-	0	-	-	-
CCCC(=O)NC(c1ccc2c(c1)OCO2)c1cc(Cl)c2cccnc2c1O (stereo unspecified)	113.2	0	85.1	55.9	12.2	0
O=C(N/N=C/c1ccccc1F)NC12CC3CC(CC(C3)C1)C2	0	0	0	57	0	0
CC1CCN(c2ccc(NC(=O)c3ccc([N+](=O)[O-])o3)cc2)CC1	100	0	85	72	0	0
N#CC1=C(N)NC(SCc2ccccc2)=C(C#N)C12CCCC2	78.2	0	0	0	0	0
Cc1onc(-c2ccccc2)c1C(=O)N/N=C/c1c[nH]c2ccccc12	0	0	0	0	0	0
Cc1cc(NC(=O)CSc2nc3c(c(=O)n2-c2ccc(Cl)cc2)SCC3)no1	0	0	0	0	45	0
SMILES	CSC inhib	Calb FLC	Beta cell apopt	T cruzi inh	HIF act	PolyA inh
CN(C)CCn1c(=O)n(Cc2ccco2)c(=O)c2c3c(sc21)CCCCC3	0	0	0	55.4	0	0
Cc1ccccc1Nc1c(-c2ccncc2)nc2ccc(Br)cn12	0	0	0	59.4	0	0
O=C(Cn1c(C(=O)N2CCN(C3CCCCC3)CC2)cc2sccc21)c1ccccc1	0	0	0	76.1	0	0
CN1CCc2c(sc(NC(=O)c3cc4cc([N+](=O)[O-])ccc4s3)c2C(N)=O)C1	-	97	-	69	0	0
Nc1nc(-c2ccccn2)nc(N)c1Cc1c(F)cccc1Cl	0	?	96	57	0	0
N#C/C(=C\c1ccc(O)c(O)c1)C(=O)Nc1cccc2ncccc12	0	96.8	0	0	0	0
Cc1ccc(OCCSc2nc(NC(C)C)nc(NC(C)C)n2)cc1	90	0	0	0	0	0
COc1ccc(NC(=O)CCN2CCN(C/C=C/c3ccccc3)CC2)cc1	-	0	-	56.6	0	0
CCOc1ccc(NC(=O)CC2C(=O)Nc3ccccc3N2C(=O)c2ccccc2)cc1 (stereo unspecified)	0	0	0	0	26	0
Nc1nc(-c2ccccn2)nc(N)c1Cc1ccc(Cl)cc1Cl	0	0	96	73	15	0
Cc1ccc(N(CC(=O)NC(C)C)C(=O)CCC(=O)Nc2nccs2)c(C)c1	0	0	0	0	0	0
N#Cc1c([N+](=O)[O-])cc([N+](=O)[O-])cc1S(=O)(=O)Cc1ccccc1	124.5	-	113.1	-	-	-
CN(C(=O)COC(=O)c1ccc(-c2ccc(O)cc2)cc1)C1CCS(=O)(=O)C1 (stereo unspecified)	0	0	0	0	0	0
CN(Cc1c(C(=O)N2CCCCCCC2)nc2ccc(Cl)cn12)C1CCOC1 (stereo unspecified)	0	0	0	0	0	0
CCCCCC(=O)Nc1cccc(C2=NOC3(C2)C[C@H](C(N)=O)N(C(=O)CCCCC)C3)c1 (stereo partly specified)	0	0	0	0	0	0
CC(=O)CC1OC(=O)C(Br)=C1NCc1ccccc1 (stereo unspecified)	0	0	0	58.5	0	0
COCCCNCCOc1ccc(C(C)(C)c2ccccc2)cc1	0	0	0	61	0	0
O=C(Nc1cccnc1)c1ccc([N+](=O)[O-])s1	0	-	78	-	-	-
CCC1CCCCN1S(=O)(=O)c1ccc2c(c1)CCN2C(=O)C1CCC1 (stereo unspecified)	0	0	0	0	0	0
Cc1cccc(NC(=S)N=Nc2c(O)[nH]c3ccccc23)c1	0	0	0	64	0	0
COc1ccc(CC(=O)OCC(=O)NCc2ccc3c(c2)OCO3)cc1OC	-	-	0	-	-	-
CC(C)n1cnnc1SCC(=O)NC(=O)c1ccccc1	0	0	0	0	0	0
O=C(Nc1cccc(Cl)c1)c1cc(N=Nc2ccc([N+](=O)[O-])cc2Cl)ccc1O	128.2	0	0	0	0	0
NC(=O)c1ccc[n+]([C@H]2O[C@@H](COP(=O)([O-])OP(=O)(O)OC[C@H]3O[C@@H](n4cnc5c(N)ncnc54)[C@H](O)[C@@H]3O)[C@H](O)[C@@H]2O)c1	0	-	0	-	-	-
CN(C)c1nc(Cl)nc(N(C#N)CCOc2ccccc2)n1	0	113	0	0	0	0
SMILES	CSC inhib	Calb FLC	Beta cell apopt	T cruzi inh	HIF act	PolyA inh
CC(C)(C)NC(=O)C(c1c[nH]c2ccccc12)N(C(=O)Cn1nnc(-c2ccc(Cl)cc2)n1)c1ccccc1F (stereo unspecified)	0	0	0	55.3	0	0
NC(N)=NC(N)=Nc1ccc2ccccc2c1	0	0	0	0	0	0
O=C1[C@H]2[C@H](C=CC[C@H]2C(=O)N2CCN(c3ccccc3)CC2)CCN1Cc1ccc(Cl)c(Cl)c1	0	0	0	0	0	?
Cc1ccc2nc(-c3ccc(NS(=O)(=O)c4ccccc4)cc3)sc2c1	0	0	0	0	0	0
CC(=O)NCCC(=O)N1CCCC(N2CCN(c3cccc(Cl)c3)CC2)C1 (stereo unspecified)	0	0	-	0	0	0
O=C(N/N=C(\c1ccccc1)c1ccccn1)c1ccccc1Cl	0	0	94.4	61.7	46.6	0
Cc1ccc(S(=O)(=O)Cc2cc(F)c([N+](=O)[O-])cc2[N+](=O)[O-])cc1	102.2	0	-	0	0	0
CC(=O)Nc1nc(C2CC2)cc(-c2ccccc2)c1C#N	0	0	-	0	0	0
